Legend:
[1] = system: mouse platelets; assay: Platelet aggregation assay and ATP secretion; assay type: cell-based
Summary of the method: (§1)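 Washed mouse platelets (WT control, C57BL/6 or Ero1α/β-null) were pretreated 20 min at 37°C with 0.1% DMSO vehicle or test compound. After agonist addition, aggregation and ATP secretion were recorded together in a lumi-aggregometer at 37°C with stirring at 1,000 rpm.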

[2] = system: mouse platelets; assay: Analysis of cell viability; assay type: cell-based; details: 5 μM; incubation 20 minutes to 24 hours
Summary of the method: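 Platelets were isolated from ACD blood of C57BL/6, WT control or Ero1α/β CKO mice (8–12 weeks) and washed in HEPES-Tyrode buffer at 2 × 10^8 cells/mL. They were incubated at 37°C with vehicle (0.1% DMSO) or test compound for various times. Cells were then labelled with FITC-annexin V for 20 min and read by flow cytometry.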

[3] = system: mouse platelets; assay: Ca2+ mobilization; assay type: cell-based; details: thrombin, A23187 or thapsigargin
Summary of the method: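 Mouse platelets were preincubated 20 min with vehicle (0.1% DMSO) or test compound, then loaded with FLIPR Ca2+ 5 dye for 30 min at 37°C in the dark. Release was triggered by 0.02 U/mL thrombin, 0.5 μM A23187 or 5 μM thapsigargin, and influx by adding 2 mM CaCl2. Fluorescence was read at ex 485/em 525 nm and reported as area under the curve (RFU).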

[4] = system: human platelets; assay: Ca2+ mobilization; assay type: cell-based
[5] = system: Ero1α/β-null platelets; assay type: cell-based, mouse
Summary of the method: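 Washed mouse platelets (2 × 10^8/mL in HEPES-Tyrode; C57BL/6 or Ero1α/β-null) were pretreated 20 min at 37°C with 0.1% DMSO vehicle or test compound. Agonist was added for 5 min at 37°C. Cells were stained 15 min with labelled anti-P-selectin or JON/A (activated αIIbβ3) and read by flow cytometry as geometric mean fluorescence intensity.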

[6] = system: Ero1α/β-null platelets; assay: Platelet aggregation and ATP secretion in knockout platelets; assay type: cell-based, mouse
Summary of the method: as §1

[7] = system: C57BL/6 mice; assay: FeCl3-induced carotid arterial thrombosis; assay type: in vivo, mouse; details: for time to occlusion (TTO): iv 0.3 μg/g BW
Summary of the method: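 Male and female mice, 8–12 weeks, were anaesthetised with ip ketamine/xylazine. A 2 × 2 mm filter disc carrying 1.2 μL of 7 or 10% FeCl3 was placed on the carotid artery for 2 min. Flow was monitored by Doppler flow meter. TTO was the time from disc removal to stable occlusion (no flow for 5 min).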

[8] = 1 or 2.5 μM, 0.015 U/mL thrombin or 0.05 μg/mL CRP

## O=C(O)c1cc(N2N=C(C(F)(F)F)/C(=C/c3ccc(-c4ccccc4)o3)C2=O)ccc1Cl [EN460]
[1]; 1 μM, 0.5 µM U46619
  ATP secretion: without affecting ATP secretion
  platelet aggregation: completely inhibited U46619-induced platelet aggregation
[1]; 5 μM, 0.5 µM U46619
  platelet aggregation and ATP secretion: abolished both responses
[1]; 5 μM, 0.015 U/mL thrombin or 0.05 μg/mL CRP
  platelet aggregation and ATP secretion: markedly inhibited platelet aggregation and ATP secretion
[1]; 1-5 µM, 0.5 µM A23187
  platelet aggregation and ATP secretion: also inhibited platelet aggregation and ATP secretion
[1]; 1-5 µM, high concentration of thrombin (0.1 U/ml)
  platelet aggregation and ATP secretion: significantly inhibited both responses
[1]; [8]
  ATP secretion: had no effect on ATP secretion
  platelet aggregation: significantly inhibited aggregation
[1]; 2.5 or 5 μM, high concentration of CRP (0.2 µg/ml)
  platelet aggregation and ATP secretion: significantly inhibited both responses
[2]
  annexin V binding (platelet viability): markedly increased annexin V binding within 20 min
[3]; 0.25 or 0.5 μM
  Ca2+ release and influx: no or minimal inhibition
[3]; 1 or 2.5 μM
  Ca2+ release and influx: significantly reduced both Ca^2+ release and influx
[4]; 0.5 μM
  thrombin-induced Ca2+ influx: reduced thrombin-induced Ca^2+ influx
[4]; 2 or 5 μM, activated human platelets
  Ca2+ release and influx: significantly inhibited both Ca^2+ release and influx
[5]; M6766 5 μM, EN460 2.5 μM, no agonist
  P-selectin exposure and αIIbβ3 integrin activation in resting platelets: appeared to increase the levels of these surface markers
[5]; various concentrations, 0.01 U/mL thrombin, 0.025 μg/mL CRP
  agonist-induced P-selectin exposure and αIIbβ3 integrin activation: significantly reduced
[6]; 2.5 μM, 0.015 U/mL thrombin
  ATP secretion: not ATP secretion
  thrombin-induced aggregation: markedly inhibited thrombin-induced aggregation
[6]; 5 μM, 0.015 U/ml thrombin
  thrombin-stimulated aggregation and ATP secretion: significantly inhibited both responses
[7]; 0.1 μg/g BW, 7% FeCl3
  carotid arterial thrombosis (time to occlusion): did not inhibit carotid arterial thrombosis
[7]; 7% FeCl3
  time to occlusion (TTO): significantly prolonged the time to occlusion
[7]; 10% FeCl3
  time to occlusion (TTO): did not affect TTO

Reference: PMC12393906 (Molecular Therapy, 2025)
